Assay results published in ChEMBL document CHEMBL3085763, “The sulfamide moiety affords higher inhibitory activity and oral bioavailability to a series of coumarin dual selective RAF/MEK inhibitors” (Bioorg Med Chem Lett, 2013).

Legend:
[1] = AUC (0 to t) in […] mouse at 200 mg/kg, po after 24 hrs by LC/MS/MS analysis; assay type: ADME, organism-based; set-up: time < 24 hr, dose 200 mg/kg, route oral; details: plasma
[2] = AUC (0 to t) in […] mouse at 100 mg/kg, po after 24 hrs by LC/MS/MS analysis; assay type: ADME, organism-based; set-up: time < 24 hr, dose 100 mg/kg, route oral; details: plasma
[3] = Oral bioavailability in […] mouse at 100 mg/kg after 24 hrs by LC/MS/MS analysis; assay type: ADME, organism-based; details: in vivo
Method in brief: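 Mouse 24-h exposure study with oral dosing at 100 mg/kg of the free form (not sodium salt). Formulated as a solution of 5% DMSO, 5% Cremophor EL, 15% PEG400, 15% HPCD and 60% water.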

[4] = AUC (infinity) in Crlj:CD rat at 10 mg/kg, po; assay type: ADME, organism-based; set-up: time infinity, dose 10 mg/kg, route oral; details: plasma
Method in brief: (§1)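 The sodium salt was dosed iv and po: mouse 10/20 mg/kg, rat 5.0/10 mg/kg, monkey 2.5/5.0 mg/kg. Vehicle was 5% DMSO/5% Cremophor EL/15% PEG400/15% HPCD/60% water. AUCinf was taken after po dosing; t1/2 was taken after iv dosing.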

[5] = Oral bioavailability in cynomolgus monkey at 5 mg/kg; assay type: ADME, organism-based, Macaca fascicularis; details: in vivo
Method in brief: (§2)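 Single intravenous and oral doses given as the sodium salt in 5% DMSO/5% Cremophor EL/15% PEG400/15% HPCD/60% water. The iv/po doses were 10/20 mg/kg in mouse, 5.0/10 mg/kg in rat and 2.5/5.0 mg/kg in monkey. Oral AUCinf, iv t1/2 and clearance were also reported.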

[6] = AUC (infinity) in BALB-nu/nu mouse at 20 mg/kg, po; assay type: ADME, organism-based; set-up: time infinity, dose 20 mg/kg, route oral; details: plasma; method in brief: as §1
[7] = Oral bioavailability in BALB-nu/nu mouse at 20 mg/kg; assay type: ADME, organism-based; details: in vivo; method in brief: as §2
[8] = AUC (infinity) in cynomolgus monkey at 5 mg/kg, po; assay type: ADME, organism-based, Macaca fascicularis; set-up: time infinity, dose 5 mg/kg, route oral; details: plasma; method in brief: as §1
[9] = Oral bioavailability in Crlj:CD rat at 10 mg/kg; assay type: ADME, organism-based; details: in vivo; method in brief: as §2
[10] = AUC (0 to t) in […] mouse at 50 mg/kg, po after 24 hrs by LC/MS/MS analysis; assay type: ADME, organism-based; set-up: time < 24 hr, dose 50 mg/kg, route oral; details: plasma
[11] = tested on: Mus musculus; assay: AUC (0 to t) in […] mouse assessed as dimethylcarbamic acid 6-chloro-4-methyl-2-oxo-3-[3-(sulfamoylamino)benzyl]-2H-chromen-7-yl ester level at 200 mg/kg, po after 24 hrs by LC/MS/MS analysis; assay type: ADME, organism-based, Plasma; set-up: time < 24 hr, dose 200 mg/kg, route oral; details: in vivo

Compound | AUC(0-t) at 24 h [1] [µM·h] | AUC(0-t) at 24 h [2] [µM·h] | other results
Cc1c(Cc2cccc(NS(N)(=O)=O)c2)c(=O)oc2cc(OC(=O)N(C)C)c(Cl)cc12 | 70 | – | –
Cc1c(Cc2cccc(N)c2)c(=O)oc2cc(OC(=O)N(C)C)c(Cl)cc12 | 29 | – | –
CNS(=O)(=O)[N-]c1cccc(Cc2c(C)c3cc(Cl)c(OC(=O)N(C)C)cc3oc2=O)c1.[Na+] | – | 51 | bioavailability [3]: 31%
CCS(=O)(=O)Nc1cccc(Cc2c(C)c3cc(Cl)c(OC(=O)N(C)C)cc3oc2=O)c1 | – | 30 | –
Cc1c(Cc2cccc(NS(C)(=O)=O)c2)c(=O)oc2cc(OC(=O)N(C)C)c(Cl)cc12 | – | 41 | –
Cc1c(Cc2cccc(NS(=O)(=O)NCCO)c2)c(=O)oc2cc(OC(=O)N(C)C)c(Cl)cc12 | 14 | – | –
Cc1c(Cc2cccc(NS(N)(=O)=O)c2F)c(=O)oc2cc(OC(=O)N(C)C)c(F)cc12 | – | – | AUC(0-inf) [4]: 6 µM·h; bioavailability [5]: 30%; AUC(0-inf) [6]: 26 µM·h; bioavailability [7]: 51%; AUC(0-inf) [8]: 2.2 µM·h; bioavailability [9]: 62%
Cc1c(Cc2cccc(NS(=O)(=O)NCC(F)(F)F)c2)c(=O)oc2cc(OC(=O)N(C)C)c(Cl)cc12 | – | 26 | –
Cc1c(Cc2cccc(NS(=O)(=O)NCCC#N)c2)c(=O)oc2cc(OC(=O)N(C)C)c(Cl)cc12 | 25 | – | –
Cc1c(Cc2cccc(NS(=O)(=O)N(C)C)c2)c(=O)oc2cc(OC(=O)N(C)C)c(Cl)cc12 | – | – | AUC(0-t) at 24 h [10]: 3 µM·h
COCCNS(=O)(=O)Nc1cccc(Cc2c(C)c3cc(Cl)c(OC(=O)N(C)C)cc3oc2=O)c1 | 9 | – | AUCt [11]: 14 µM·h
CNS(=O)(=O)Nc1cccc(Cc2c(C)c3cc(Cl)c(OC(=O)N(C)C)cc3oc2=O)c1 | – | 17 | bioavailability [5]: < 5%; bioavailability [3]: 10%
CONS(=O)(=O)Nc1cccc(Cc2c(C)c3cc(Cl)c(OC(=O)N(C)C)cc3oc2=O)c1 | – | 62 | –
